Measured values taken from PubChem BioAssay.
Results filed as inconclusive are left out. Activity calls are given as the source filed them.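 The calls were made as follows, unless noted: active = inhibition over a set limit, the all-compound mean plus 3 SD, in both replicate runs; inconclusive = over that limit in just one replicate run; inactive = at or under that limit in both runs.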

Legend:
[1] = S. cerevisiae growth inhibition in permissive medium (OD615), pilot counter-assay for S. cerevisiae lifespan shortening project, permissive growth control (AID 705;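 active = growth inhibition above 25% in both replicates, a cutoff set 3 SD above the mean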); conditions: OD615, 24 h, at 10 µM, active compounds read high
In short: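 Test system: Saccharomyces cerevisiae strain carrying genetically modified DeaD replicative-lifespan system; buffer or medium: SC raffinose/galactose permissive medium; dosing: one dose 10 µM, DMSO 0.25% final; times: 24 h exposure, 30 °C; measured by: OD at 615 nm; read-out basis: growth inhibition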

[2] = S. cerevisiae growth inhibition in restrictive medium, OD615, pilot screen, restrictive growth control, yeast lifespan reduction project (AID 706;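 active = growth inhibition above a set limit, 3 SD over mean compound inhibition, in both replicates, cut at about 43% in these data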;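 also: modified DeaD lifespan yeast strain shifted to restrictive glucose medium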); conditions: OD615, 48 h, at 10 µM, active compounds read high
In short: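 material = engineered S. cerevisiae DeaD strain | buffer or medium = glucose-based CSMM-D restrictive medium | dosing = one concentration, 10 µM final, 0.25% DMSO | schedule = 4 h pre-growth plus 48 h compound exposure, 30 °C | detection = OD615 absorbance reading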

[3] = doxorubicin toxicity protection in MRP-1 cells – H69AR cells, CellTiter-Glo, duplicate, MRP-1 activator project, pilot screen (AID 807;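 active = viability increase at or above a cutoff of the median across tested compounds plus 3 SD, cut at about 8.5% in these data, passing the limit was not always enough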;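 also: compound pretreatment 18-22 h then 72 h combined with doxorubicin; 0% = doxorubicin alone and 100% = vehicle without doxorubicin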); conditions: H69AR viability with doxorubicin, CellTiter-Glo luminescence; at 10 µM; active compounds read high
[4] = viability of HCT116 without oncogenic beta-catenin – human colon tumor cells, pilot screen (AID 823;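 active = cell viability at or below a set limit in both duplicate runs, the limit being the all-compound median minus 4 SD, cut at about 23% in these data, passing the limit was not always enough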;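 also: 0% = wells killed by 20 µM Hyamine and 100% = untreated DMSO cell wells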); conditions: HCT116 beta-catenin knockout viability, CellTiter-Glo, 60 h; at 10 µM; active compounds read low
[5] = viability of PTEN-null HCT116 cells – cell-based, HCT116 clonal line, CellTiter-Glo, pilot screen (AID 824;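 active = viability at or below 27.92% in each of two runs, the all-compound median minus 4 SD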;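 also: 0% = 20 µM Hyamine control and 100% = vehicle cell control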); conditions: HCT116 PTEN-deleted viability, 60 h, at 10 µM, active compounds read low
[6] = RAM pathway blockade in budding yeast – dse1pr::URA3 reporter, 5-FOA selection, pilot screen (AID 869);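 also: 0% = DMSO wells with no growth and 100% = 10 µM 1-NA-PP1 with full growth; RAM network block rescues cells from 5-FOA so hits raise OD615 growth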; conditions: S. cerevisiae dse1pr::URA3 5-FOA growth, OD615, 2 d; at 10 µM; active compounds read high; strain carries analog-sensitive mutant Cbk1 kinase
[7] = RAM signaling pathway blockade in yeast – S. cerevisiae, Pdr1DBD-CYC8 efflux-inhibited sensitized strain, primary screen (AID 1298;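 active = RAM network inhibition above 8.4% in each of two replicates, 3 SD over the compound average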;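 also: 0% = DMSO untreated cells without growth and 100% = 10 µM 1-NA-PP1 full growth; higher means more yeast growth rescued from 5-FOA killing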); conditions: S. cerevisiae cbk1-as DSE1-URA3 strain, 5-FOA growth OD615, 2 d; at 50 µM; active compounds read high

Row | Structure (SMILES) | growth inhibition [1] | growth inhibition [2] | viability increase [3] | viability [4] | viability [5] | inhibition [6] | RAM network inhibition [7]
1 | CCn1c(CNC(=O)COC)nc2ccccc21 | -5.41% (inactive) | 0.165% (inactive) | 0.97% (inactive) | 105% (inactive) | 97.2% (inactive) | 0.7% (inactive) | 5.67% (inactive)
2 | Nc1ccc2nc(-c3ccc(Cl)cc3)[nH]c2c1 | -13% (inactive) | -10.7% (inactive) | -8.6% (inactive) | 73.4% (inactive) | 75.3% (inactive) | 0.935% (inactive) | 4.58% (inactive)
3 | COc1ccccc1N1CCN(CC(=O)c2ccc3ccn(C(C)=O)c3c2)CC1 | -3.38% (inactive) | -12.2% (inactive) | -5.06% (inactive) | 88.2% (inactive) | 79.8% (inactive) | 1.14% (inactive) | 3.27% (inactive)
4 | O=C(O)CC1SC(=Nc2ccccc2)N(c2ccccc2)C1=O (stereo unspecified) | -21.4% (inactive) | -13.2% (inactive) | -1.21% (inactive) | 98.1% (inactive) | 99.4% (inactive) | 1.24% (inactive) | 2.93% (inactive)
5 | C=CCOc1cccc(C2c3c(oc4ccc(F)cc4c3=O)C(=O)N2CCCN2CCOCC2)c1 (stereo unspecified) | -4.2% (inactive) | 2.91% (inactive) | -5.54% (inactive) | 93% (inactive) | 93.5% (inactive) | -0.045% (inactive) | 1.42% (inactive)
6 | COc1cccc(NC=C2C(=O)OC3(CCCCC3)OC2=O)c1 | -8.74% (inactive) | 5.97% (inactive) | -1.85% (inactive) | 95.1% (inactive) | 104% (inactive) | 2.04% (inactive) | 5.16% (inactive)
7 | O=C1c2ccccc2C(Nc2ccc3c(c2)OCCO3)N1Cc1ccccc1 (stereo unspecified) | -4.61% (inactive) | 8.43% (inactive) | -1.12% (inactive) | 88.7% (inactive) | 80.9% (inactive) | 0.61% (inactive) | 2.3% (inactive)
8 | COc1cccc(-n2c(Cc3cc(=O)[nH]c(=O)[nH]3)nnc2SCc2cccnc2)c1 | -7.23% (inactive) | -2.88% (inactive) | 0.52% (inactive) | 106% (inactive) | 102% (inactive) | 0% (inactive) | 0.9% (inactive)
9 | Oc1cnn(-c2ccccc2)c1 | -0.88% (inactive) | 3.54% (inactive) | -5.6% (inactive) | 92.8% (inactive) | 94.3% (inactive) | 0.91% (inactive) | -0.83% (inactive)
10 | COc1ccc(-n2c3c(cc(C(=O)N4CCC(C)CC4)c2=O)C(=O)CC(C)(C)C3)cc1 | -3.21% (inactive) | 7.18% (inactive) | -2.27% (inactive) | 111% (inactive) | 101% (inactive) | 1.98% (inactive) | 0.25% (inactive)
11 | CCOC(=O)NC(Nc1ccc(C)cn1)(C(F)(F)F)C(F)(F)F | 11.5% (inactive) | 4.23% (inactive) | -1.59% (inactive) | 95.2% (inactive) | 100% (inactive) | 0.545% (inactive) | 0.7% (inactive)
12 | C=CCn1c(C)c(C(C)=O)c(SC)nc1=S | -2.37% (inactive) | 17.1% (inactive) | -1.99% (inactive) | 101% (inactive) | 99.8% (inactive) | 0.34% (inactive) | 5.32% (inactive)
13 | COc1ccc(-n2c(=O)c3ccccc3n(CC(=O)NC3CCCC3)c2=O)c(OC)c1 | -4.38% (inactive) | -22% (inactive) | -0.98% (inactive) | 98.2% (inactive) | 96.2% (inactive) | 2.04% (inactive) | 3.21% (inactive)
14 | CN1CCN(C(=O)C2CCCCC2C(=O)O)CC1 (stereo unspecified) | 0.81% (inactive) | -12.5% (inactive) | -1.14% (inactive) | 99.4% (inactive) | 99.1% (inactive) | 2.02% (inactive) | -0.26% (inactive)
15 | CN(C)C1NC(=O)c2cc(-c3ccccc3)sc2N1 (stereo unspecified) | -5.92% (inactive) | -10.2% (inactive) | -0.01% (inactive) | 102% (inactive) | 104% (inactive) | 0.135% (inactive) | 2.33% (inactive)
16 | O=C(NC1CCCCCCC1)c1c(O)c2ccccc2[nH]c1=O | -3.12% (inactive) | 8.01% (inactive) | -4.23% (inactive) | 91.6% (inactive) | 92.5% (inactive) | 2.4% (inactive) | -0.37% (inactive)
17 | O=C(Nc1ccc(-c2nc3cccnc3s2)cc1)c1ccc(Br)o1 | 11.6% (inactive) | 19.6% (inactive) | 3.03% (inactive) | 105% (inactive) | 101% (inactive) | 1.11% (inactive) | 0.96% (inactive)

Row | Structure (SMILES) | growth inhibition [1] | growth inhibition [2] | viability increase [3] | viability [4] | viability [5] | inhibition [6] | RAM network inhibition [7]
18 | CCOC(=O)CN1CC23C=CC(O2)C(C(=O)NC2CCCCCC2)C3C1=O (stereo unspecified) | -6.04% (inactive) | 3.45% (inactive) | -2.93% (inactive) | 99.3% (inactive) | 94.5% (inactive) | 1.36% (inactive) | 0.37% (inactive)
19 | Brc1ccc(CSc2nnc(-c3ccccn3)n2Cc2ccco2)cc1 | 2.3% (inactive) | 28.9% (inactive) | -3.69% (inactive) | 15.2% (active) | 15.7% (active) | 2.53% (inactive) | 7.63% (inactive)
20 | Cn1c(C(=O)NCCc2c[nH]c3ccccc23)cc2sccc21 | -2.17% (inactive) | 12.7% (inactive) | -4.58% (inactive) | 95% (inactive) | 88% (inactive) | 1.56% (inactive) | 2% (inactive)
21 | O=C(CSc1n[nH]c(-c2ccccc2)n1)c1ccccc1 | -0.485% (inactive) | 16.9% (inactive) | -0.56% (inactive) | 95.8% (inactive) | 95.5% (inactive) | 1.01% (inactive) | 2.45% (inactive)
22 | COc1ccc(C2C3=C(CC(c4ccco4)CC3=O)Nc3ccccc3N2C(C)=O)cc1 (stereo unspecified) | -19% (inactive) | -16.4% (inactive) | -2.47% (inactive) | 93.5% (inactive) | 102% (inactive) | 1.25% (inactive) | 0.96% (inactive)
23 | Cc1ccc(S(=O)(=O)Cc2ccc(C(=O)N3CCCC3)o2)cc1 | -4.83% (inactive) | -13.4% (inactive) | -1.75% (inactive) | 99.2% (inactive) | 108% (inactive) | 1.19% (inactive) | 4.1% (inactive)
24 | COCCNC(=O)CS(=O)Cc1nc(-c2ccccc2C)oc1C (stereo unspecified) | -8.16% (inactive) | 5.6% (inactive) | -0.56% (inactive) | 100% (inactive) | 98% (inactive) | 0.23% (inactive) | 2.05% (inactive)
25 | O=C(NCC1CCCO1)c1ccc2nc(N3CCCCC3)sc2c1 (stereo unspecified) | -2.59% (inactive) | -4.53% (inactive) | -0.46% (inactive) | 102% (inactive) | 96.8% (inactive) | 2.37% (inactive) | 1.03% (inactive)
26 | N#Cc1cccc(NC(=O)CC2CCCCC2)c1 | -1.48% (inactive) | 11.6% (inactive) | -0.95% (inactive) | 95% (inactive) | 86.8% (inactive) | 0.645% (inactive) | 2.76% (inactive)
27 | CCOC(=O)c1ccc2c(c1)NC(=O)C(N1CCN(c3ccc(OC)cc3)CC1)S2 (stereo unspecified) | 0.455% (inactive) | -5.2% (inactive) | -7.1% (inactive) | 74.6% (inactive) | 51.8% (inactive) | 4.31% (inactive) | 6.45% (inactive)
28 | COc1ccc(NC(=O)C2CCN(S(=O)(=O)c3ccc(C)cc3)CC2)cc1OC | 4.97% (inactive) | 1.39% (inactive) | -3.08% (inactive) | 97.1% (inactive) | 101% (inactive) | 2.25% (inactive) | 4.75% (inactive)
29 | CCOC(=O)N1CCC(NC(=O)CCc2c(C)nc3c(c(C)nn3-c3ccccc3)c2C)CC1 | -8.02% (inactive) | 0.22% (inactive) | -1.37% (inactive) | 100% (inactive) | 89.5% (inactive) | 2.38% (inactive) | 4.08% (inactive)
30 | CCOC(=O)N1CCC(NC(=O)c2ccc(CS(=O)(=O)c3ccc(OC)cc3)o2)CC1 | 5.7% (inactive) | -8.08% (inactive) | -2.5% (inactive) | 104% (inactive) | 94.1% (inactive) | 1.96% (inactive) | 1.82% (inactive)
31 | COC(=O)c1cc2c(s1)-c1ccccc1OC2 | -11.1% (inactive) | 4.14% (inactive) | -4.57% (inactive) | 101% (inactive) | 95.7% (inactive) | 1.39% (inactive) | 3.14% (inactive)
32 | CCOC(=O)CSc1nnc(CSc2nc3sc4c(c3c(=O)[nH]2)CCC4)n1C | -5.48% (inactive) | 4.33% (inactive) | -2% (inactive) | 98.4% (inactive) | 107% (inactive) | 0.35% (inactive) | 6.56% (inactive)
33 | C=CCOC(=O)C1=C(C)N=C2SCCC(=O)N2C1c1ccc(OC(=O)c2ccco2)cc1 (stereo unspecified) | 5.35% (inactive) | 24.3% (inactive) | -0.72% (inactive) | 94.2% (inactive) | 85.8% (inactive) | 1.94% (inactive) | 5.69% (inactive)
